Test results published in ChEMBL document CHEMBL1139668, “Structure-activity relationship studies on niphimycin, a guanidylpolyol macrolide antibiotic. Part 1: The role of the N-methyl-N''-alkylguanidinium moiety” (2006).
≈ marks a conversion by molar mass, not a printed value. Calls of active or inactive are those of the source. The rule behind the calls is not given here.

Legend:
[1] = tested on: Bacillus subtilis; assay: Antibacterial activity against Bacillus subtilis IFO 3007; assay type: functional
How it was run: (§1)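 MIC by serial twofold broth dilution; bacteria grown in 3% nutrient broth at 37 °C, read after 24 h of cultivation.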

[2] = tested on: Mucor mucedo; assay: Antifungal activity against Mucor mucedo IFO 7684; assay type: functional
[3] = tested on: Aspergillus niger; assay: Antifungal activity against Aspergillus niger ATCC 6275; assay type: functional
[4] = tested on: Micrococcus luteus; assay: Antibacterial activity against Micrococcus luteus IFO 3333; assay type: functional; how it was run: as §1
[5] = tested on: Saccharomyces cerevisiae; assay: Antimicrobial activity against Saccharomyces cerevisiae X2180 1A; assay type: functional
[6] = tested on: Rhizopus arrhizus; assay: Antifungal activity against Rhizopus oryzae IFO 4766; assay type: functional
[7] = tested on: Saccharomyces cerevisiae; assay: Antimicrobial activity against Saccharomyces cerevisiae IFO 0203; assay type: functional
[8] = tested on: Schizosaccharomyces pombe; assay: Antimicrobial activity against Schizosaccharomyces pombe L972 h-; assay type: functional
[9] = tested on: Schizosaccharomyces pombe; assay: Antimicrobial activity against Schizosaccharomyces pombe SA21 h+; assay type: functional
[10] = tested on: Escherichia coli; assay: Antibacterial activity against Escherichia coli IFO 2545; assay type: functional; how it was run: as §1
[11] = tested on: Penicillium chrysogenum; assay: Antifungal activity against Penicillium chrysogenum IFO 4626; assay type: functional
[12] = tested on: Candida albicans; assay: Antimicrobial activity against Candida albicans IFO 1061; assay type: functional
[13] = tested on: Rhodotorula mucilaginosa; assay: Antimicrobial activity against Rhodotorula mucilaginosa IFO 0001; assay type: functional
[14] = tested on: Schizosaccharomyces pombe; assay: Antimicrobial activity against Schizosaccharomyces pombe IFO 0342; assay type: functional
[15] = tested on: Saccharomyces cerevisiae; assay: ROS production in Saccharomyces cerevisiae cells at 10 uM; assay type: functional, organism-based
How it was run: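 Yeast cells (10^7 cells/ml) preloaded with 40 µM DCFH-DA in YPD at 30 °C for 60 min, then exposed to compound in YPD at 30 °C for 60 min. Cells washed and resuspended in PBS. Fluorescence read at ex 480/em 530 nm and given in arbitrary units.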

[16] = tested on: Saccharomyces cerevisiae; assay: ROS production in Saccharomyces cerevisiae cells at lethal concentration; assay type: functional, organism-based
How it was run: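 S. cerevisiae cells (10^7 cells/ml) preloaded with 40 µM DCFH-DA in YPD medium, 30 °C, 60 min. Then exposed to compound in YPD at 30 °C for 60 min, washed and resuspended in phosphate-buffered saline. Fluorescence of 10^7 cells read at excitation 480 nm, emission 530 nm. Intensity reported directly as arbitrary units.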

| Structure (SMILES) | MIC [1] [µM] | MIC [2] [µM] | MIC [3] [µM] | MIC [4] [µM] | MIC [5] [µM] | MIC [6] [µM] | MIC [7] [µM] | MIC [8] [µM] | MIC [9] [µM] | MIC [10] [µM] | MIC [11] [µM] | MIC [12] [µM] | MIC [13] [µM] | MIC [14] [µM] | Activity [15] | Activity [16] |
| --- | --- | --- | --- | --- | --- | --- | --- | --- | --- | --- | --- | --- | --- | --- | --- | --- |
| CCCCCCCC/N=C(\N)NC | > 400 | > 400 | > 400 | > 400 | > 400 | > 400 | > 400 | 200 (≈ 37.1 µg/mL) | 400 (≈ 74.1 µg/mL) | 400 (≈ 74.1 µg/mL) | 100 (≈ 18.5 µg/mL) | > 400 | > 400 | 400 (≈ 74.1 µg/mL) | – | – |
| C[C@@H]1[C@H](O)[C@@H](C)/C=C/C=C/C=C/C=C/C=C/C=C/C=C/[C@H](O[C@@H]2O[C@H](C)[C@@H](O)[C@H](N)[C@@H]2O)C[C@@H]2O[C@](O)(C[C@@H](O)C[C@@H](O)[C@H](O)CC[C@@H](O)C[C@@H](O)CC(=O)O[C@H]1C)C[C@H](O)[C@H]2C(=O)O | – | – | – | – | – | – | – | – | – | – | – | – | – | – | inactive | – |
| C/N=C(/N)NCCC/C=C/CCC[C@H](C)C[C@H](C)[C@H]1OC(=O)C(C)C(O)/C=C/C(C)C(O)CC(O)C(C)C(O)CCC(C)C(O)CC2(O)OC(CC(OC(=O)CC(=O)O)CC(O)CC(O)C(C)C(O)/C=C/C=C/C1C)CC(O)C2O (stereo not given in full) [NIPHIMYCIN] | 5 (≈ 5.71 µg/mL) | 10 (≈ 11.4 µg/mL) | 2 (≈ 2.28 µg/mL) | – | 5 (≈ 5.71 µg/mL) | 1 (≈ 1.14 µg/mL) | – | 2 (≈ 2.28 µg/mL) | – | – | 1 (≈ 1.14 µg/mL) | 2 (≈ 2.28 µg/mL) | 2 (≈ 2.28 µg/mL) | – | – | Active |
| C/N=C(/N)NCCCCCCCCCCCCO | > 400 | > 400 | > 400 | > 400 | > 400 | > 400 | > 400 | > 400 | > 400 | > 400 | > 400 | > 400 | > 400 | > 400 | – | – |
| CCCC/N=C(\N)NC | > 400 | > 400 | > 400 | > 400 | > 400 | > 400 | > 400 | > 400 | > 400 | 400 (≈ 51.7 µg/mL) | 100 (≈ 12.9 µg/mL) | > 400 | > 400 | > 400 | – | – |

Continued by falling MIC [1], values first:

| MIC [1] [µM] | MIC [2] [µM] | MIC [3] [µM] | MIC [4] [µM] | MIC [5] [µM] | MIC [6] [µM] | MIC [7] [µM] | MIC [8] [µM] | MIC [9] [µM] | MIC [10] [µM] | MIC [11] [µM] | MIC [12] [µM] | MIC [13] [µM] | MIC [14] [µM] | Structure (SMILES) | Activity [15] | Activity [16] |
| --- | --- | --- | --- | --- | --- | --- | --- | --- | --- | --- | --- | --- | --- | --- | --- | --- |
| 400 (≈ 114 µg/mL) | > 400 | 200 (≈ 57.1 µg/mL) | > 400 | > 400 | > 400 | > 400 | 400 (≈ 114 µg/mL) | 400 (≈ 114 µg/mL) | 400 (≈ 114 µg/mL) | 200 (≈ 57.1 µg/mL) | > 400 | 200 (≈ 57.1 µg/mL) | 400 (≈ 114 µg/mL) | CNC(=N)NCCCCCCCCCCCC(=O)OC | – | – |
| 100 (≈ 27.1 µg/mL) | 400 (≈ 109 µg/mL) | > 400 | 400 (≈ 109 µg/mL) | 400 (≈ 109 µg/mL) | > 400 | > 400 | 200 (≈ 54.3 µg/mL) | 200 (≈ 54.3 µg/mL) | 400 (≈ 109 µg/mL) | 400 (≈ 109 µg/mL) | 400 (≈ 109 µg/mL) | 200 (≈ 54.3 µg/mL) | 200 (≈ 54.3 µg/mL) | C/N=C(/N)NCCCCCCCCCCCC(=O)O | – | – |
| 25 (≈ 6.04 µg/mL) | 50 (≈ 12.1 µg/mL) | 50 (≈ 12.1 µg/mL) | > 400 | 100 (≈ 24.1 µg/mL) | 200 (≈ 48.3 µg/mL) | 100 (≈ 24.1 µg/mL) | 50 (≈ 12.1 µg/mL) | 50 (≈ 12.1 µg/mL) | 50 (≈ 12.1 µg/mL) | 25 (≈ 6.04 µg/mL) | 400 (≈ 96.6 µg/mL) | 50 (≈ 12.1 µg/mL) | 50 (≈ 12.1 µg/mL) | CCCCCCCCCCCC/N=C(\N)NC | – | – |
| 12.5 (≈ 3.72 µg/mL) | 12.5 (≈ 3.72 µg/mL) | 25 (≈ 7.44 µg/mL) | > 400 | 100 (≈ 29.8 µg/mL) | 50 (≈ 14.9 µg/mL) | 50 (≈ 14.9 µg/mL) | 12.5 (≈ 3.72 µg/mL) | 12.5 (≈ 3.72 µg/mL) | 50 (≈ 14.9 µg/mL) | 6.25 (≈ 1.86 µg/mL) | 200 (≈ 59.5 µg/mL) | 12.5 (≈ 3.72 µg/mL) | 25 (≈ 7.44 µg/mL) | CCCCCCCCCCCCCCCC/N=C(\N)NC | – | Active |
